# Results from PubChem BioAssay.
# Values without a mark were called inactive.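 The calls were made as follows: active = viability at or below 30% in both replicate assays; inconclusive = viability at or below 30% in just one of the two assays; inactive = the rest.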
# Test: HUVEC growth inhibition – cell-based, human, primary screen (AID 575);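 also: 100% = median of untreated cell wells with 0.1% DMSO on each plate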
# Details: HUVEC proliferation, CellTiter-Glo luminescence, 72 h; at 10 µM; stronger effect = lower value
# Procedure, shortened: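 Timing: 72 h treatment at 37 °C; material: HUVEC primary cells; technique: CellTiter-Glo luminescence measuring cellular ATP; controls: vehicle and MePR control wells; measure: percent of median DMSO-control luminescence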
row,Structure (SMILES),viability
1,CCCCN=CC1=C(O)C(C(=O)OC)C(C)(C)CC1=O (stereo unspecified),104%
2,Cc1ccc(C)c(C(=O)CC2(O)C(=O)N(C)c3ccccc32)c1 (stereo unspecified),105%
3,CC(=O)C1=C(C)Nc2ncnn2C1c1cccc(OCc2ccccc2)c1 (stereo unspecified),115%
4,Cc1ccc(C(=O)CC2(O)C(=O)N(C)c3ccc(Br)cc32)c(C)c1 (stereo unspecified),77.7%
5,Fc1cccc(Nc2ncnc3c2cnn3-c2ccccc2)c1,54.9%
6,COc1ccc(NC(=O)NCCN2C(=O)C3C4C=CC(C4)C3C2=O)cc1 (stereo unspecified),100%
7,Cc1ccc(C)c(NC(=O)CSc2nnc(-c3ccccc3)o2)c1,111%
8,O=C(NCCCN1CCOCC1)c1cc(-c2ccc(O)cc2)on1,83.7%
9,CCOC(=O)c1ccc(NC(=O)Cn2cc3c(n2)CCC(C)C3)cc1 (stereo unspecified),91.4%
10,N#C/C(C(=O)N1CCOCC1)=C1/SC=C(c2ccccc2)N1c1ccccc1,107%
11,COc1ccc(C(=O)c2coc3ccc(O)c(CN4CCCCC4)c23)cc1,66%
12,CCn1c(C(=O)N2CCC(C(=O)N3CCN(c4ccccn4)CC3)CC2)cc2sccc21,93.4%
13,CCOC(=O)N1CCN(Cc2nc3c(c(=O)n(C)c(=O)n3C)n2Cc2ccccc2)CC1,96.3%
14,CN1CCN(C(=O)c2ccc(CS(=O)(=O)c3c(Cl)cccc3Cl)o2)CC1,97.4%
15,CN(C)CCCN1C(=O)c2oc3ccc(Cl)cc3c(=O)c2C1c1cccnc1 (stereo unspecified),96.7%
16,O=C(CSc1nnc2ccccn12)c1ccccc1,88.8%
